Measured values as given in ChEMBL document CHEMBL4270609, “Purple acid phosphatase inhibitors as leads for osteoporosis chemotherapeutics” (Eur J Med Chem, 2018).
The source made the active and inactive calls. No cut-off for these calls is given here.

Key:
[1] = biological target: T1, Tartrate-resistant acid phosphatase type 5 (Sus scrofa) (UniProt P09889); assay: Inhibition of pig purple acid phosphatase Fe(3)Fe(2) state assessed as enzyme-inhibitor complex at 100 uM using pNPP as substrate by UV/Vis spectrophotometric method
T1 sequence (whole entry): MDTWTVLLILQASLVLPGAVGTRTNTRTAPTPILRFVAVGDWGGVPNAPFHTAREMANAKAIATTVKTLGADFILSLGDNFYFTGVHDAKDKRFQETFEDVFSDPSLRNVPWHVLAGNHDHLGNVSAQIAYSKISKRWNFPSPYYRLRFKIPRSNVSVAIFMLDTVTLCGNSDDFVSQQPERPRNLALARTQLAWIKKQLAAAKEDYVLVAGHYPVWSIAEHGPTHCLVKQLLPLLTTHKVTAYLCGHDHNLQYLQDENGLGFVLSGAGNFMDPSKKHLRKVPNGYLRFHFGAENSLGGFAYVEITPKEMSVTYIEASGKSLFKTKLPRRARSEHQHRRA
How it was run: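 Used 5 mM pNPP substrate and 12 nM enzyme in 0.1 M acetate pH 4.9 with 25% DMSO at 25 °C. p-Nitrophenol formation was followed at 405 nm; result expressed as percentage inhibition.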

[2] = biological target: T1, Tartrate-resistant acid phosphatase type 5 (Sus scrofa); assay: Competitive inhibition of pig purple acid phosphatase Fe(3)Fe(2) state assessed as enzyme-inhibitor complex using pNPP as substrate by UV/Vis spectrophotometric method
How it was run: (§1)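 Pig PAP was from sow uterine fluid and pre-reduced to Fe(III)Fe(II) with 0.77 mM β-mercaptoethanol (10 min, 37 °C); rkbPAP was purified from red kidney beans. Assays ran at 25 °C, pH 4.9 (0.1 M acetate, 25% DMSO) with 12 nM enzyme, pNPP 1–12.5 mM and inhibitor 50–300 μM. p-Nitrophenol was read at 405 nm. Kic and Kiuc came from non-linear fit to the general inhibition equation.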

[3] = biological target: T2, Fe(3+)-Zn(2+) purple acid phosphatase (Phaseolus vulgaris) (UniProt P80366); assay: Competitive inhibition of red kidney bean purple acid phosphatase Fe(3)Fe(2) state assessed as enzyme-inhibitor complex using pNPP as substrate by UV/Vis spectrophotometric method; how it was run: as §1
T2 sequence (whole entry): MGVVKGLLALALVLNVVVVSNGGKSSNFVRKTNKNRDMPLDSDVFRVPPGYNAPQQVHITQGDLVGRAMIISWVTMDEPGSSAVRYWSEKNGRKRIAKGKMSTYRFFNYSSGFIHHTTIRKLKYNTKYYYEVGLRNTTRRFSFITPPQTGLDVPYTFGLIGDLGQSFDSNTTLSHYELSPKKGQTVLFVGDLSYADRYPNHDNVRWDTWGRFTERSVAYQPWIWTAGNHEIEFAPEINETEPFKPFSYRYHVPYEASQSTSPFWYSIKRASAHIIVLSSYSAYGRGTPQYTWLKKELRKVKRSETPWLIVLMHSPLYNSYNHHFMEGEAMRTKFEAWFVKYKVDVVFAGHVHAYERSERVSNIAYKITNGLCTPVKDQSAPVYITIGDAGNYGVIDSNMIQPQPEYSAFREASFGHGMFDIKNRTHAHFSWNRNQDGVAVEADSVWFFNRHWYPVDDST

[4] = biological target: T1, Tartrate-resistant acid phosphatase type 5 (Sus scrofa); assay: Uncompetitive inhibition of pig purple acid phosphatase Fe(3)Fe(2) state assessed as enzyme-substrate-inhibitor complex using pNPP as substrate by UV/Vis spectrophotometric method; how it was run: as §1
[5] = biological target: T2, Fe(3+)-Zn(2+) purple acid phosphatase (Phaseolus vulgaris); assay: Uncompetitive inhibition of red kidney bean purple acid phosphatase Fe(3)Fe(2) state assessed as enzyme-substrate-inhibitor complex using pNPP as substrate by UV/Vis spectrophotometric method; how it was run: as §1

SMILES	inhibition [1]	Kic [2]	Kic [3]	also measured
O=C(O)[C@@H]1CSC(c2ccc(O)cc2)N1 (some centres not stated)	inactive	–	–	–
O=C(O)c1csc(-c2ccc(Cl)cc2)n1	–	49 µM	530 µM	–
O=C(O)c1csc(-c2ccccc2Cl)n1	–	630 µM	920 µM	Kiuc [4]: 350 µM
Cc1ccc(C2N[C@H](C(=O)O)CS2)cc1 (some centres not stated)	inactive	–	–	–
O=C(O)c1csc(-c2ccccc2)n1	–	190 µM	–	–
O=C(O)[C@@H]1CSC(c2ccccc2O)N1 (some centres not stated)	inactive	–	–	–
O=C(O)[C@@H]1CSC(c2c(O)ccc3ccccc23)N1 (some centres not stated)	inactive	–	–	–

Second part, led by results:

inhibition [1]	Kic [2]	Kic [3]	SMILES	also measured
inactive	–	–	O=C(O)[C@@H]1CSC(c2cccc3ccccc23)N1 (some centres not stated)	–
inactive	–	–	O=C(O)[C@@H]1CSC(c2ccccc2)N1 (some centres not stated)	–
inactive	–	–	O=C(O)[C@@H]1CSC(c2ccco2)N1 (some centres not stated)	–
–	42 µM	340 µM	Cc1ccc(-c2nc(C(=O)O)cs2)cc1	–
–	120 µM	400 µM	COc1ccc(-c2nc(C(=O)O)cs2)cc1	Kiuc [5]: 770 µM
inactive	–	–	COc1ccc(C2N[C@H](C(=O)O)CS2)cc1 (some centres not stated)	–
–	33 µM	185 µM	O=C(O)c1csc(-c2cccc3ccccc23)n1	Kiuc [4]: 110 µM
